Results from ChEMBL document CHEMBL4622841, “Structural modifications of indolinones bearing a pyrrole moiety and discovery of a multi-kinase inhibitor with potent antitumor activity” (Bioorg Med Chem, 2020).
pIC50: −log10 of the molar value.

Key:
[1] = target: Platelet-derived growth factor receptor beta (Homo sapiens, UniProt P09619); assay: Inhibition of N-terminal GST-fused human PDGFRbeta cytoplasmic domain (557 to 1106 (end) residues) expressed in baculovirus expression system using FAM-labeled peptide and ATP as substrate preincubated for 10 mins followed by substrate addition measured after 1 hr by mobility shift assay
HT-29 = assay: Antitumor activity against human HT-29 cells xenografted in nu/nu mouse assessed as tumour growth inhibition at 100 mg/kg, po qd for 18 days and measured twice per week by vernier caliper method; format: functional; details: HT-29, po, 432 h, read-out: TGI
[2] = target: Tyrosine-protein kinase Lyn (Homo sapiens, UniProt P07948); assay: Inhibition of LYN (unknown origin) using FAM-labeled peptide and ATP as substrate preincubated for 10 mins followed by substrate addition measured after 1 hr by mobility shift assay
[3] = Half life in human liver microsomes; format: ADME, Microsome
[4] = Inhibition of N-terminal GST-tagged human recombinant PDGFRalpha D842I mutant expressed in baculovirus-infected Sf9 cells using FAM-labeled peptide and ATP as substrate preincubated for 10 mins followed by substrate addition measured after 1 hr by mobility shift assay
[5] = Intrinsic clearance in human liver microsomes; format: ADME, Microsome; details: read-out: CLH
[6] = Toxicity in nu/nu mouse xenografted with human HT-29 cells assessed as effect on body weight at 100 mg/kg, po qd for 18 days; format: organism-based; details: in vivo, 432 h
Method in brief: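 Female nu/nu mice, 4–6 weeks old, implanted subcutaneously in the right flank with HT-29 cells (2×10⁶/mL). Once tumours reached 200 mm³, mice randomised to groups (n = 6) and dosed orally once daily at 100 mg/kg for 18 days. Body weight monitored during treatment. Results given as mean ± SD.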

[7] = Inhibition of GST-tagged human recombinant VEGFR3 cytoplasmic domain (800 to 1297 residues) Q890H/V1128L/H1146R mutant expressed in baculovirus expression system using FAM-labeled peptide and ATP as substrate preincubated for 10 mins followed by substrate addition measured after 1 hr by mobility shift assay
[8] = target: Cyclin-dependent kinase 2 (Homo sapiens, UniProt P24941); assay: Inhibition of CDK2 (unknown origin) using FAM-labeled peptide and ATP as substrate preincubated for 10 mins followed by substrate addition measured after 1 hr by mobility shift assay
[9] = target: Vascular endothelial growth factor receptor 2 (Homo sapiens, UniProt P35968); assay: Inhibition of N-terminal GST fused human VEGFR2 cytoplasmic domain (790 to 1356 (end) residues) expressed in baculovirus expression system using FAM-labeled peptide and ATP as substrate preincubated for 10 mins followed by substrate addition measured after 1 hr by mobility shift assay
Chain of Vascular endothelial growth factor receptor 2 (P35968 whole entry, the tested form may be a part): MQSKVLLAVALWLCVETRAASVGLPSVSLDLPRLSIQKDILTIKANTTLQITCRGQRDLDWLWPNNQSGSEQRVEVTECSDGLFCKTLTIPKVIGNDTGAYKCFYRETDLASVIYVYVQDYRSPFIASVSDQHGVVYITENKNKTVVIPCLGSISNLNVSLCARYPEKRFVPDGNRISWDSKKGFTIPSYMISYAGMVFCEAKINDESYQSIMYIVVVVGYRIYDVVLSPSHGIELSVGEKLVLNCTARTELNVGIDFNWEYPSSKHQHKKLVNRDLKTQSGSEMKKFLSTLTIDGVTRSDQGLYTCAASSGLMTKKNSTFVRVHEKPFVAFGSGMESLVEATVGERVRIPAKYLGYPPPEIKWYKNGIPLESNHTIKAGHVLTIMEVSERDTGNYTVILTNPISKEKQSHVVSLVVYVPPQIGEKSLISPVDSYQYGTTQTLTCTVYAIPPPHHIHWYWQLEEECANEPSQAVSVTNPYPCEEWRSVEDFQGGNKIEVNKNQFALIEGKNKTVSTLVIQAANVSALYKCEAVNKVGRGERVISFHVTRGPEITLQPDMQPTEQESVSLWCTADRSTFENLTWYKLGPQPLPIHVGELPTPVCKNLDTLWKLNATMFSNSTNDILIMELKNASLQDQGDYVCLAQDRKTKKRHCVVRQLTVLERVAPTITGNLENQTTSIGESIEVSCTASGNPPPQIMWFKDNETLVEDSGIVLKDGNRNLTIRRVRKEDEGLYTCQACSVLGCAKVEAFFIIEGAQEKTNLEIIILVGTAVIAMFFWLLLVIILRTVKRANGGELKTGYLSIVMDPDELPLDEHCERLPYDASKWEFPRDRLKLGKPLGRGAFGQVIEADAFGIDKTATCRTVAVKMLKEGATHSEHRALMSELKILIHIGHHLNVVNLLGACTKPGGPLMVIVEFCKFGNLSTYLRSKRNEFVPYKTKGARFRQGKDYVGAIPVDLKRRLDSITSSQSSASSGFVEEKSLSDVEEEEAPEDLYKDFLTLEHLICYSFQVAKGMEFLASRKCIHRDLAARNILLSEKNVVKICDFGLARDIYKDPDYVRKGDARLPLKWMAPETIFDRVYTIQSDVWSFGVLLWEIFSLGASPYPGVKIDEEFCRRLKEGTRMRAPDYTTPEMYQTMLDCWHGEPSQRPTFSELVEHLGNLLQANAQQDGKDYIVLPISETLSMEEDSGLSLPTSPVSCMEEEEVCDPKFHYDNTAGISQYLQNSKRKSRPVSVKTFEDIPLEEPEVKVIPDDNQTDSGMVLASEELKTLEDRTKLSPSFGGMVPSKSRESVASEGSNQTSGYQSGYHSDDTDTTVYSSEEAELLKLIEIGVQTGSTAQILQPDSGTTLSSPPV

Chain of Platelet-derived growth factor receptor beta (P09619 whole entry, the tested form may be a part): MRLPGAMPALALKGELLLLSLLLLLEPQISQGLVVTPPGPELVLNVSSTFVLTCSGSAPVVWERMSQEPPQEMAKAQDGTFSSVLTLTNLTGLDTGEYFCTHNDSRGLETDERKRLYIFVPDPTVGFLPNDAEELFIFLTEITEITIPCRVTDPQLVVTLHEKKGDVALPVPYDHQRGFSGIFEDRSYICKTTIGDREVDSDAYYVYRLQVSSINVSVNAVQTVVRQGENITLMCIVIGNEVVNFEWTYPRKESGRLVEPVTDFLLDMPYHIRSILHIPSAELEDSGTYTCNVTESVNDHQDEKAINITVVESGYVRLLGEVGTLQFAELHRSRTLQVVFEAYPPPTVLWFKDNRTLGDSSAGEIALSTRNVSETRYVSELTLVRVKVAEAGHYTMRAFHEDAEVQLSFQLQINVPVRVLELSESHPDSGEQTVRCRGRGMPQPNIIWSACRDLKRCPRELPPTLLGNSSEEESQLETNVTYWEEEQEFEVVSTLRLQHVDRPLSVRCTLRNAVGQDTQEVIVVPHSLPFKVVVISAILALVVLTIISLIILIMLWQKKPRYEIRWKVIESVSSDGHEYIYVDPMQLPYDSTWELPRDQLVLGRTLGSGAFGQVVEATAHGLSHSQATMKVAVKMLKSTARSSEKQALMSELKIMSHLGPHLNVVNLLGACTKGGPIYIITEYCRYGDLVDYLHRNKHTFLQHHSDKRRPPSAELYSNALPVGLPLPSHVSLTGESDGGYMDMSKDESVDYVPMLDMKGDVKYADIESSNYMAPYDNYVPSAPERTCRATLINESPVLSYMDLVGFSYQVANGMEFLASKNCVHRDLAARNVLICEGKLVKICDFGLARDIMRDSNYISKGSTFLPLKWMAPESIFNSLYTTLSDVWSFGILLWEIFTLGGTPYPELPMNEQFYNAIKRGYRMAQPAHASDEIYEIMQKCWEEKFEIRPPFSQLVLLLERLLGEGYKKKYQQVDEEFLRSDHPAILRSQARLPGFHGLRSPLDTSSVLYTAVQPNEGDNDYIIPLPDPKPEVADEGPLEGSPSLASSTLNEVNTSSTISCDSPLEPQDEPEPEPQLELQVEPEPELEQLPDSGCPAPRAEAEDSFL
Chain of Tyrosine-protein kinase Lyn (P07948 whole entry): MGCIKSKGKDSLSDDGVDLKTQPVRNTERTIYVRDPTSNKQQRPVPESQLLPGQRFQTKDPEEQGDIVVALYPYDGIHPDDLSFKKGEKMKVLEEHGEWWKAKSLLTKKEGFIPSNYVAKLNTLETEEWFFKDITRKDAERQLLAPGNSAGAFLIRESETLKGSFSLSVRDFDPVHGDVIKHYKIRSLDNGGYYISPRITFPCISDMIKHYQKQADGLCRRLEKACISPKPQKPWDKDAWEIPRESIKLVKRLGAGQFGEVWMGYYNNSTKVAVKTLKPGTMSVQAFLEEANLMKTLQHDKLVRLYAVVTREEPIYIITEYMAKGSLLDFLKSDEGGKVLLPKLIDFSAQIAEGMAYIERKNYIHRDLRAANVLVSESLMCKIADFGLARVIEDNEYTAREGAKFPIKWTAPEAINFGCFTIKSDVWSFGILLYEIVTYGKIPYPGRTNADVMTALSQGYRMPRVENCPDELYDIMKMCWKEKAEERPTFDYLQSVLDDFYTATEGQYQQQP

Row | pIC50 [1] | Structure (SMILES) | further results
1 | 7.43 | COC(=O)c1ccc2c(c1)NC(=O)/C2=C(\Nc1ccc(-n2c(C)ccc2CN2CCOCC2)cc1)c1ccccc1 | 
2 |  | COC(=O)c1ccc2c(c1)NC(=O)/C2=C(\Nc1ccc(N(C)C(=O)CN2CCN(C)CC2)cc1)c1ccccc1 [NINTEDANIB] | inhibition in vivo at 100 mg/kg (HT-29): 44.3%; pIC50 [2]: 7.26; half-life [3]: 27.4 min; pIC50 [4]: 8.72; CLint scaled [5]: 63.5 mL/min/kg; Activity [6]: Non-Toxic; pIC50 [7]: 8.52; pIC50 [8]: < 6.00
3 | 7.34 | COC(=O)c1ccc2c(c1)NC(=O)/C2=C(\Nc1ccc(-n2c(C)ccc2CN(C)C)cc1)c1ccccc1 | 
4 | 6.91 | COC(=O)c1ccc2c(c1)NC(=O)/C2=C(\Nc1ccc(-n2c(C)ccc2CN2CCN(C)CC2)nc1)c1ccccc1 | 
5 | 6.94 | COC(=O)c1ccc2c(c1)NC(=O)/C2=C(\Nc1ccc(-n2cccc2CN2CCN(C)CC2)nc1)c1ccccc1 | 
6 | 7.15 | COC(=O)c1ccc2c(c1)NC(=O)/C2=C(\Nc1cnc(-n2cccc2CN(C)C)c(C)c1)c1ccccc1 | pIC50 [9]: < 6.00
7 | 7.62 | CCN(CC)Cc1ccc(C)n1-c1ccc(N/C(=C2\C(=O)Nc3cc(C(=O)OC)ccc32)c2ccccc2)cc1 | 
8 | 7.26 | COC(=O)c1ccc2c(c1)NC(=O)/C2=C(\Nc1ccc(-n2cccc2CN2CCN(C)CC2)cc1)c1ccccc1 | 
9 | 7.96 | COC(=O)c1ccc2c(c1)NC(=O)/C2=C(\Nc1ccc(-n2cccc2CN(C)C)cc1)c1ccccc1 | 
10 | 7.49 | COC(=O)c1ccc2c(c1)NC(=O)/C2=C(\Nc1ccc(-n2c(C)ccc2CN(C)C)nc1)c1ccccc1 | 
11 | 7.59 | COC(=O)c1ccc2c(c1)NC(=O)/C2=C(\Nc1ccc(-n2cccc2CN(C)C)nc1)c1ccccc1 | 
12 | 6.69 | COC(=O)c1ccc2c(c1)NC(=O)/C2=C(\Nc1ccc(-n2cccc2CN2CCN(C)CC2)c(C)c1)c1ccccc1 | 
13 | < 6.52 | COC(=O)c1ccc2c(c1)NC(=O)/C2=C(\Nc1cnc(-n2cccc2CN2CCN(C)CC2)c(C)c1)c1ccccc1 | pIC50 [9]: < 6.00
14 | 7.51 | COC(=O)c1ccc2c(c1)NC(=O)/C2=C(\Nc1ccc(-n2cccc2CN(C)C)c(C)c1)c1ccccc1 | 
